In brackets after ≈: the same amount, converted by molar mass.
Legend:
[1] = Half life in CD1 neutropenic mouse with bacterial infection in thigh at 40 mg/kg, sc; type: ADME, organism-based; design: dose 40 mg/kg, route subcutaneous; details: in vivo
Method in brief: (§1)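 Neutropenic thigh-infected mice (cyclophosphamide i.p. 150 mg/kg day −4, 100 mg/kg day −1) given single s.c. ceftobiprole medocaril doses; two groups of three mice per dose bled retro-orbitally at 0.5–6 h, each animal 3–4 times. Total serum drug measured by agar diffusion bioassay with E. coli NIH-J (linear 0.25–256 μg/ml). Cmax, t1/2 and AUC from one-compartment model.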

[2] = T>MIC in methicillin-resistant Staphylococcus aureus 22115 infected CD1 neutropenic mouse at static dose of 16.9 mg/kg, sc administered every 6 hrs; type: functional; details: route subcutaneous
[3] = T>MIC in Streptococcus pneumoniae CDC-145 infected CD1 neutropenic mouse at static dose of 0.956 mg/kg, sc administered every 6 hrs; type: functional; details: route subcutaneous
Method in brief: (§2)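 Neutropenic mice (cyclophosphamide i.p. 150 and 100 mg/kg, 4 and 1 days pre-infection) given 0.1 ml thigh inoculum (1:10 dilution of 10^8 CFU/ml), then treated from 2 h post-infection for 24 h with s.c. ceftobiprole medocaril (0.010–160 mg/kg) at varied intervals. Thigh CFU plated from homogenates. Static dose came from a sigmoid Hill model, and T>MIC was estimated from mouse PK and MIC.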

Streptococcus pneumoniae [4] = test: Antimicrobial activity against Streptococcus pneumoniae CDC 1329 by broth dilution method; type: functional
Method in brief: (§3)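 Ceftobiprole MIC determined by CLSI (NCCLS) broth microdilution.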

[5] = T>MIC in methicillin-resistant Staphylococcus aureus WIS-1 infected CD1 neutropenic mouse at static dose of 16.1 mg/kg, sc administered every 6 hrs; type: functional; details: route subcutaneous
Staphylococcus aureus [6] = test: Antimicrobial activity against Staphylococcus aureus ATCC 29213 by broth dilution method; type: functional
Method in brief: (§4)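 Ceftobiprole MIC by broth microdilution per Clinical and Laboratory Standards Institute (formerly NCCLS) methods, using ceftobiprole standard powder.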

[7] = Half life in CD1 neutropenic mouse with bacterial infection in thigh at 10 mg/kg, sc; details: in vivo
[8] = T>MIC in methicillin-resistant Staphylococcus aureus WIS-1 infected CD1 neutropenic mouse at 2-log kill dose of 53.9 mg/kg, sc administered every 6 hrs; type: functional; details: route subcutaneous
Staphylococcus aureus [9] = test: Antimicrobial activity against Staphylococcus aureus ATCC 22923 by broth dilution method; type: functional; method in brief: as §4
[10] = T>MIC in methicillin-resistant Staphylococcus aureus 12248 infected CD1 neutropenic mouse at 2-log kill dose of 50.5 mg/kg, sc administered every 6 hrs; type: functional; details: route subcutaneous
[11] = Cmax in CD1 neutropenic mouse with bacterial infection in thigh at 160 mg/kg, sc; type: ADME, organism-based; design: dose 160 mg/kg, route subcutaneous; details: in vivo; method in brief: as §1
[12] = T>MIC in Escherichia coli ATCC 25922 infected CD1 neutropenic mouse at static dose of 8.25 mg/kg, sc administered every 6 hrs; type: functional; details: route subcutaneous; method in brief: as §2
[13] = T>MIC in Streptococcus pneumoniae CDC 1293 infected CD1 neutropenic mouse at static dose of 2.72 mg/kg, sc administered every 6 hrs; type: functional; details: route subcutaneous; method in brief: as §2
[14] = T>MIC in Streptococcus pneumoniae MNO-418 infected CD1 neutropenic mouse at 2-log kill dose of 0.624 mg/kg, sc administered every 6 hrs; type: functional; details: route subcutaneous
[15] = Half life in CD1 neutropenic mouse with bacterial infection in thigh at 160 mg/kg, sc; type: ADME, organism-based; design: dose 160 mg/kg, route subcutaneous; details: in vivo; method in brief: as §1
[16] = T>MIC in Staphylococcus aureus ATCC Smith infected CD1 neutropenic mouse at static dose of 4.21 mg/kg, sc administered every 6 hrs; type: functional; details: route subcutaneous; method in brief: as §2
Streptococcus pneumoniae [17] = test: Antimicrobial activity against Streptococcus pneumoniae CDC 1293 by broth dilution method; type: functional; method in brief: as §3
[18] = T>MIC in Klebsiella pneumoniae infected CD1 neutropenic mouse at 2-log kill dose of 43.8 mg/kg, sc administered every 6 hrs; type: functional; details: route subcutaneous
[19] = AUC in CD1 neutropenic mouse with bacterial infection in thigh at 160 mg/kg, sc; type: ADME, organism-based; design: dose 160 mg/kg, route subcutaneous; details: plasma; method in brief: as §1
[20] = Cmax in CD1 neutropenic mouse with bacterial infection in thigh at 40 mg/kg, sc; type: ADME, organism-based; design: dose 40 mg/kg, route subcutaneous; details: in vivo; method in brief: as §1
[21] = T>MIC in Streptococcus pneumoniae CDC 1329 infected CD1 neutropenic mouse at static dose of 2.93 mg/kg, sc administered every 6 hrs; type: functional; details: route subcutaneous; method in brief: as §2
[22] = AUC in CD1 neutropenic mouse with bacterial infection in thigh at 10 mg/kg, sc; details: plasma
Streptococcus pneumoniae [23] = test: Antimicrobial activity against Streptococcus pneumoniae ATCC 10813 by broth dilution method; type: functional; method in brief: as §3
[24] = T>MIC in Staphylococcus aureus ATCC 33591 infected CD1 neutropenic mouse at 2-log kill dose of 15.3 mg/kg, sc administered every 6 hrs; type: functional; details: route subcutaneous
[25] = T>MIC in Enterobacter cloacae 4567 infected CD1 neutropenic mouse at static dose of 3.28 mg/kg, sc administered every 3 hrs; type: functional; details: route subcutaneous; method in brief: as §2
Staphylococcus aureus [26] = test: Antimicrobial activity against methicillin-resistant Staphylococcus aureus WIS-1 by broth dilution method; type: functional; method in brief: as §4
Staphylococcus aureus [27] = test: Antimicrobial activity against Staphylococcus aureus ATCC Smith by broth dilution method; type: functional; method in brief: as §4
[28] = T>MIC in methicillin-resistant Staphylococcus aureus 22115 infected CD1 neutropenic mouse at 2-log kill dose of 34.4 mg/kg, sc administered every 6 hrs; type: functional; details: route subcutaneous
[29] = T>MIC in Escherichia coli ATCC 25922 infected CD1 neutropenic mouse at 2-log kill dose of 42.4 mg/kg, sc administered every 6 hrs; type: functional; details: route subcutaneous
[30] = T>MIC in Staphylococcus aureus ATCC 22923 infected CD1 neutropenic mouse at static dose of 2.03 mg/kg, sc administered every 6 hrs; type: functional; details: route subcutaneous; method in brief: as §2
Streptococcus pneumoniae [31] = test: Antimicrobial activity against Streptococcus pneumoniae CDC 145 by broth dilution method; type: functional; method in brief: as §3
[32] = T>MIC in methicillin-resistant Staphylococcus aureus 11888 infected CD1 neutropenic mouse at 2-log kill dose of 40.2 mg/kg, sc administered every 6 hrs; type: functional; details: route subcutaneous
Staphylococcus aureus [33] = test: Antimicrobial activity against methicillin-resistant Staphylococcus aureus 12248 by broth dilution method; type: functional; method in brief: as §4

Nc1nc(/C(=N/O)C(=O)N[C@@H]2C(=O)N3C(C(=O)O)=C(/C=C4\CCN([C@@H]5CCNC5)C4=O)CS[C@H]23)ns1 [CEFTOBIPROLE]
half-life [1]: 19.8 min
fT>MIC [2]: 25.4%
fT>MIC [3]: 15.2%
MIC (Streptococcus pneumoniae [4]): 0.25 µg/mL (≈ 0.468 µM)
fT>MIC [5]: 25%
MIC (Staphylococcus aureus [6]): 0.5 µg/mL (≈ 0.935 µM)
half-life [7]: 19 min
fT>MIC [8]: 39.1%
MIC (Staphylococcus aureus [9]): 0.5 µg/mL (≈ 0.935 µM)
fT>MIC [10]: 31.6%
Cmax [11]: 144 µg/mL
fT>MIC [12]: 41.9%
fT>MIC [13]: 16.3%
fT>MIC [14]: 31.8%
half-life [15]: 31.7 min
fT>MIC [16]: 19.6%
MIC (Streptococcus pneumoniae [17]): 0.5 µg/mL (≈ 0.935 µM)
fT>MIC [18]: 59.2%
AUC [19]: 213 µg·h/mL
Cmax [20]: 31.2 µg/mL
fT>MIC [21]: 22.2%
AUC at 10 mg/kg [22]: 5.85 µg·h/mL
MIC (Streptococcus pneumoniae [23]): 0.03 µg/mL (≈ 0.0561 µM)
fT>MIC [24]: 24.4%
fT>MIC [25]: 35.6%
MIC (Staphylococcus aureus [26]): 1 µg/mL (≈ 1.87 µM)
MIC (Staphylococcus aureus [27]): 0.5 µg/mL (≈ 0.935 µM)
fT>MIC [28]: 29.6%
fT>MIC [29]: 57.8%
fT>MIC [30]: 14.1%
MIC (Streptococcus pneumoniae [31]): 0.25 µg/mL (≈ 0.468 µM)
fT>MIC [32]: 27.4%
MIC (Staphylococcus aureus [33]): 2 µg/mL (≈ 3.74 µM)
